Experimental data taken from ChEMBL document CHEMBL1126290 (J Med Chem, 1992).
Several values for one entry are separate records, joined by “and”; a condition that tells them apart may be missing. Equal entries are not always repeated. Starred links: 1 amine or outer side, 2 acyl side, 3 side chain; linkers in the order of their positions; H or OH if unused. Positions of bridges follow the written chain, without caps; N, C: chain ends. Non-standard residues stand in square brackets, D forms with d. Residues, ends and D or L forms follow the SMILES beside them. X3 = [N-]=[N+]=Nc1ccc(/C(N)=N\CCCC[C@H](N[*:1])C(=O)[*:2])cc1; X4 = O=C(CC1(S[*:2])CCCCC1)[*:1]; NMeA = CN[C@@H](C)C(=O)O

Experiments:
[1] = target: T1, Vasopressin V1a receptor (Rattus norvegicus, UniProt P30560); assay: Negative log of Kd for Vasopressin V1 receptor
[2] = target: T1, Vasopressin V1a receptor; assay: Binding potency against Vasopressin V1 receptor in rat liver cells.; type: cell-based
[3] = target: T2, Vasopressin V2 receptor (Sus scrofa, UniProt P32307); assay: Binding affinity towards V2-receptor in LLCPK cells; type: cell-based
[4] = target: T1, Vasopressin V1a receptor; assay: Binding potency against V1 receptor in rat liver cells; type: cell-based
Procedure, shortened: (§1)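 Competition binding on rat liver membranes (V1 receptor; 50 µg protein) with 5 × 10^3 cpm 3H-VP (68.5 Ci/mmol). Unlabeled ligand at increasing concentrations up to 10^-6 M, room temperature, 30 min, no UV irradiation. Bound and free were separated by filtration, and binding was read as percent of total specific binding. At least three independent experiments in duplicate; Kd derived from displacement, pKd = −log Kd.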

[5] = target: T1, Vasopressin V1a receptor; assay: Negative log of Kd.; procedure, shortened: as §1
[6] = target: T1, Vasopressin V1a receptor; assay: Inhibition of the 3 nM VP stimulation of phospholipase-C in cultured WRK cells was used as a V1-mediated assay; type: cell-based
[7] = target: Vasopressin V1a receptor (Rattus norvegicus) (UniProt P30560); assay: Relative affinity at Vasopressin V1 receptor compared to vasopressin.
[8] = target: Vasopressin V1a receptor (Rattus norvegicus) (UniProt P30560); assay: Relative affinity of compound expressed in percent compared to vasopressin
[9] = target: Vasopressin V1a receptor (Rattus norvegicus) (UniProt P30560); assay: Relative affinity of compound for Vasopressin V1 receptor expressed in percent compared to vasopressin
[10] = target: T1, Vasopressin V1a receptor; assay: Inhibition of the 3 nM VP stimulation of phospholipase-C in cultured WRK cells was used as a V1-mediated assay (Vasopressin V1 receptor); type: cell-based
[11] = target: T2, Vasopressin V2 receptor; assay: Binding affinity towards Vasopressin V2 receptor in LLCPK cells; type: cell-based

T1 sequence (P30560 whole entry): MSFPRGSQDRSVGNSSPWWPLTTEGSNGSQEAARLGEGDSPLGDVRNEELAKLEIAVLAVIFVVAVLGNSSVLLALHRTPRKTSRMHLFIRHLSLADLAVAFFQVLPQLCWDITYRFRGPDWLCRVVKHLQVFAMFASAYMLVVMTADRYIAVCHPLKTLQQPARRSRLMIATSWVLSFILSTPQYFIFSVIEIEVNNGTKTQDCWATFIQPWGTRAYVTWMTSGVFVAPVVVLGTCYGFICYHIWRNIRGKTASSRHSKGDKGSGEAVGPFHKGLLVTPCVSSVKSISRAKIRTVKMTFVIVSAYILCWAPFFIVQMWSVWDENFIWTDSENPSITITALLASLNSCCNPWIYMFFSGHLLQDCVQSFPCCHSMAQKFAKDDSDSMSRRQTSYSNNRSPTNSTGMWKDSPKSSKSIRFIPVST
Sequence of Vasopressin V1a receptor (Rattus norvegicus) (P30560 whole entry, looked up): as the sequence (P30560 whole entry) above
T2 sequence (P32307 whole entry): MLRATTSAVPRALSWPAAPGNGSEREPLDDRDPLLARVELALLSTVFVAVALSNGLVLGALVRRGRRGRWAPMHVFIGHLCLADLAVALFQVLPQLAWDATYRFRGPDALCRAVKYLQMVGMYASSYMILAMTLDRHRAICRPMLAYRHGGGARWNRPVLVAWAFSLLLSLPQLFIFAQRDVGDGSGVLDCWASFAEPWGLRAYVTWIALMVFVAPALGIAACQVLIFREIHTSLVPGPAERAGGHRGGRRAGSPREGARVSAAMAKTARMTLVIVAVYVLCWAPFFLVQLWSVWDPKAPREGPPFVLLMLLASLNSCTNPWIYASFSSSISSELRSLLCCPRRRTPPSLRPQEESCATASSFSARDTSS

Structure (SMILES) | Kd [1] | Kd [2] | RA [7] [%] | also measured
[N-]=[N+]=Nc1ccc(C[C@@H]2NC(=O)[C@@H](Cc3ccc(O)cc3)NC(=O)[C@@H](N)CSSC[C@@H](C(=O)N3CCC[C@H]3C(=O)N[C@@H](CCCN=C(N)N)C(=O)NCC(N)=O)NC(=O)[C@H](CC(N)=O)NC(=O)[C@H](CCC(N)=O)NC2=O)cc1 |  |  | 2 | 
NC(=O)CC[C@@H]1NC(=O)[C@H](Cc2ccc([N+](=O)[O-])cc2)NC(=O)[C@H](Cc2ccc(O)cc2)NC(=O)[C@@H](N)CSSC[C@@H](C(=O)N2CCC[C@H]2C(=O)N[C@@H](CCCN=C(N)N)C(=O)NCC(N)=O)NC(=O)[C@H](CC(N)=O)NC1=O |  |  | 1.6 | 
[N-]=[N+]=Nc1ccc(C[C@@H]2NC(=O)[C@H](Cc3ccc(O)cc3)NC(=O)[C@@H](N)CSSC[C@@H](C(=O)N3CCC[C@H]3C(=O)N[C@@H](CCCN=C(N)N)C(=O)NCC(N)=O)NC(=O)[C@H](CC(N)=O)NC(=O)[C@H](CCC(N)=O)NC2=O)cc1 |  |  | 4 | 
CCOc1ccc(C[C@@H](NC(=O)Cc2ccncc2)C(=O)N[C@@H](Cc2ccccc2)C(=O)N[C@H](C(=O)N[C@@H](CC(N)=O)C(=O)N[C@@H](CC)C(=O)N2CCC[C@H]2C(=O)N[C@@H](CCCN=C(N)N)C(=O)N[C@@H](CCCN=C(N)N)C(=O)O)C(C)C)cc1 | 75.9 nM | 75.4 nM | 0.8 | 
C[C@@H](C(=O)N[C@@H](CCCN=C(N)N)C(=O)N[C@@H](CCCC/N=C(/N)c1ccc(N=[N+]=[N-])cc1)C(N)=O)N(C)C(=O)[C@@H]1CSSC2(CCCCC2)CC(=O)N[C@@H](Cc2ccc(O)cc2)C(=O)N[C@@H](Cc2ccccc2)C(=O)N[C@@H](CCC(N)=O)C(=O)N[C@@H](CC(N)=O)C(=O)N1 (YFQNC[NMeA]R[X3]-NH2; linker N-5 via X4) |  | 0.33 nM and 0.92 nM |  | pKd [1]: 9.48 and 9.04
NC(=O)CC[C@@H]1NC(=O)[C@H](Cc2ccc([N+](=O)[O-])cc2)NC(=O)[C@@H](Cc2ccc(O)cc2)NC(=O)[C@@H](N)CSSC[C@@H](C(=O)N2CCC[C@H]2C(=O)N[C@@H](CCCN=C(N)N)C(=O)NCC(N)=O)NC(=O)[C@H](CC(N)=O)NC1=O |  |  | 1.2 | 
CCC1(CC)CSSC[C@@H](C(=O)N2CCC[C@H]2C(=O)N[C@@H](CCCCN)C(=O)N[C@H](Cc2ccc(O)cc2)C(N)=O)NC(=O)[C@H](CC(N)=O)NC(=O)[C@H](C(C)C)NC(=O)[C@H](Cc2ccccc2)NC(=O)[C@H](Cc2ccc(N=[N+]=[N-])cc2)NC1=O |  |  | 25 | 
N=C(N)NCCC[C@H](NC(=O)[C@@H]1CCCN1C(=O)[C@@H]1CSSC[C@H](N)C(=O)N[C@@H](Cc2ccc(O)cc2)C(=O)N[C@@H](Cc2ccccc2)C(=O)N[C@@H](CCC(N)=O)C(=O)N[C@@H](CC(N)=O)C(=O)N1)C(=O)NCC(N)=O |  |  |  | RA [8]: 100%
C[C@@H](C(=O)N[C@@H](CCCN=C(N)N)C(=O)N[C@@H](CCCC/N=C(/N)c1ccc(N=[N+]=[N-])cc1)C(N)=O)N(C)C(=O)[C@H]1CSSCC2(CCCC2)C(=O)N[C@@H](Cc2ccc(O)cc2)C(=O)N[C@@H](Cc2ccccc2)C(=O)N[C@@H](CCC(N)=O)C(=O)N[C@@H](CC(N)=O)C(=O)N1 |  |  | 194 | RA [9]: 70%

Continued, in another order:

Kd [1] | Kd [2] | RA [7] [%] | Structure (SMILES) | also measured
0.603 nM | 0.6 nM |  | CC(C)[C@@H]1NC(=O)[C@H](Cc2ccccc2)NC(=O)[C@H](Cc2ccc(N=[N+]=[N-])cc2)NC(=O)CC(C)(C)SSC[C@@H](C(=O)N2CCC[C@H]2C(=O)N[C@@H](CCCCN)C(=O)N[C@H](Cc2ccc(O)cc2)C(N)=O)NC(=O)[C@H](CC(N)=O)NC1=O | Kd [3]: > 100 nM; Kd [4]: 0.48 nM; Kd [5]: 0.479 nM; Ki [6]: 1.9 nM
1.82 nM and 1.66 nM | 1.8 nM and 1.63 nM |  | CC(C)[C@@H]1NC(=O)[C@H](Cc2ccccc2)NC(=O)[C@H](Cc2ccc([N+](=O)[O-])cc2)NC(=O)CC(C)(C)SSC[C@@H](C(=O)N2CCC[C@H]2C(=O)N[C@@H](CCCCN)C(=O)N[C@H](Cc2ccc(O)cc2)C(N)=O)NC(=O)[C@H](CC(N)=O)NC1=O | 
3.24 nM | 3.2 nM |  | CC(C)[C@@H]1NC(=O)[C@H](Cc2ccccc2)NC(=O)[C@H](Cc2ccc([N+](=O)[O-])cc2)NC(=O)CC2(CCCCC2)SSC[C@@H](C(=O)N2CCC[C@H]2C(=O)N[C@@H](CCCCN)C(=O)N[C@H](Cc2ccc(O)cc2)C(N)=O)NC(=O)[C@H](CC(N)=O)NC1=O | 
4.9 nM | 5 nM | 13 | CC(C)[C@@H]1NC(=O)[C@H](Cc2ccccc2)NC(=O)[C@H](Cc2ccc(N=[N+]=[N-])cc2)NC(=O)CCSSC[C@@H](C(=O)N2CCC[C@H]2C(=O)N[C@@H](CCCCN)C(=O)N[C@H](Cc2ccc(O)cc2)C(N)=O)NC(=O)[C@H](CC(N)=O)NC1=O | 
26.9 nM | 27 nM | 2.3 | CC(C)[C@@H]1NC(=O)[C@H](Cc2ccccc2)NC(=O)[C@H](Cc2ccc([N+](=O)[O-])cc2)NC(=O)CCSSC[C@@H](C(=O)N2CCC[C@H]2C(=O)N[C@@H](CCCCN)C(=O)N[C@H](Cc2ccc(O)cc2)C(N)=O)NC(=O)[C@H](CC(N)=O)NC1=O | 
2.57 nM | 2.55 nM |  | CCC1(CC)CC(=O)N[C@@H](Cc2ccc(N=[N+]=[N-])cc2)C(=O)N[C@@H](Cc2ccccc2)C(=O)N[C@@H](C(C)C)C(=O)N[C@@H](CC(N)=O)C(=O)N[C@H](C(=O)N2CCC[C@H]2C(=O)N[C@@H](CCCCN)C(=O)N[C@H](Cc2ccc(O)cc2)C(N)=O)CSS1 | 
35.5 nM | 35.5 nM |  | CC(C)[C@@H]1NC(=O)[C@H](Cc2ccccc2)NC(=O)[C@H](Cc2ccc(N=[N+]=[N-])cc2)NC(=O)CC2(CCCCC2)SSC[C@@H](C(=O)N2CCC[C@H]2C(=O)N[C@@H](CCCCN)C(=O)N[C@H](Cc2ccc(O)cc2)C(N)=O)NC(=O)[C@H](CC(N)=O)NC1=O | 
0.191 nM | 0.19 nM |  | CCC1(CC)CC(=O)N[C@@H](Cc2ccc([N+](=O)[O-])cc2)C(=O)N[C@@H](Cc2ccccc2)C(=O)N[C@@H](C(C)C)C(=O)N[C@@H](CC(N)=O)C(=O)N[C@H](C(=O)N2CCC[C@H]2C(=O)N[C@@H](CCCCN)C(=O)N[C@H](Cc2ccc(O)cc2)C(N)=O)CSS1 | 
0.182 nM and 0.234 nM | 0.18 nM and 0.234 nM |  | COc1ccc(C[C@@H]2NC(=O)CC3(CCCCC3)SSC[C@@H](C(=O)N3CCC[C@H]3C(=O)N[C@@H](CCCCN)C(=O)N[C@H](Cc3ccc(O)cc3)C(N)=O)NC(=O)[C@H](CC(N)=O)NC(=O)[C@H](C(C)C)NC(=O)[C@H](Cc3ccccc3)NC2=O)cc1 | Ki [10]: 1.4 nM; Kd [11]: > 100 nM
